Experimental data reported in ChEMBL document CHEMBL1275439, “Acquisition of a plasmid-borne blaOXA-58 gene with an upstream IS1008 insertion conferring a high level of carbapenem resistance to Acinetobacter baumannii” (2008).
In brackets after ≈: the same amount, converted by molar mass.

Experiments:
Format in all cases: functional
[1] = test system: Acinetobacter baumannii; assay: Antimicrobial activity against Acinetobacter baumannii ATCC 15151T containing plasmid harboring OXA-58-3 by broth dilution test
Summary of the method: (§1)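 Recombinant plasmids were electroporated (2.5 kV, 25 µF) into electrocompetent cells harvested at exponential phase (OD600 0.5–0.7). Cells were recovered in SOC broth at 37°C for 1 h and selected on antibiotics. MICs were then read by Sensititre broth dilution or agar dilution per CLSI, with carbapenems confirmed by Etest. Tests were run in duplicate with ATCC 25922/27853 controls.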

[2] = test system: Escherichia coli; assay: Antimicrobial activity against Escherichia coli DH5alpha by broth dilution test
[3] = test system: Escherichia coli; assay: Antimicrobial activity against Escherichia coli DH5alpha harboring plasmid containing OXA-58-3 by broth dilution test
[4] = test system: Acinetobacter baumannii; assay: Antimicrobial activity against Acinetobacter baumannii Ab290 harboring TVICU53 plasmid by broth dilution test; summary of the method: as §1
[5] = test system: Acinetobacter baumannii; assay: Antimicrobial activity against Acinetobacter baumannii Ab290 containing plasmid harboring OXA-58-4 by broth dilution test; summary of the method: as §1
[6] = test system: Acinetobacter baumannii; assay: Antimicrobial activity against Acinetobacter baumannii ATCC 15151T by broth dilution test
Summary of the method: (§2)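 MICs determined by broth dilution on automated Sensititre susceptibility plates or by agar dilution, interpreted per CLSI guidelines. Carbapenem MICs confirmed by Etest. E. coli ATCC 25922 and P. aeruginosa ATCC 27853 served as quality-control strains. All tests done in duplicate.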

[7] = test system: Acinetobacter baumannii; assay: Antimicrobial activity against Acinetobacter baumannii Ab290 by broth dilution test; summary of the method: as §2
[8] = test system: Acinetobacter baumannii; assay: Antimicrobial activity against Acinetobacter baumannii Ab290 containing plasmid harboring OXA-58-3 by broth dilution test; summary of the method: as §1
[9] = test system: Acinetobacter baumannii; assay: Antimicrobial activity against Acinetobacter baumannii TVICU53 by broth dilution test
Summary of the method: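 MICs by broth dilution on automated susceptibility plates, or by agar dilution, read and interpreted per CLSI guidelines; carbapenem MICs confirmed by Etest. Clinical isolate tested against a panel of aminoglycosides, β-lactams, β-lactam/inhibitor combinations, carbapenems, ciprofloxacin, chloramphenicol and trimethoprim-sulfamethoxazole. E. coli ATCC 25922 and P. aeruginosa ATCC 27853 run as quality controls. All tests done in duplicate.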

[10] = test system: Escherichia coli; assay: Antimicrobial activity against Escherichia coli DH5alpha harboring plasmid containing OXA-58-4 by broth dilution test

Compound: CC1(C)S[C@@H]2[C@H](NC(=O)[C@H](C(=O)O)c3ccsc3)C(=O)N2[C@H]1C(=O)O [TICARCILLIN]
- MIC [1]: > 1020 µg/mL
- MIC [2]: 8 µg/mL (≈ 20.8 µM)
- MIC [3]: > 1020 µg/mL
- MIC [4]: > 1020 µg/mL
- MIC [5]: 256 µg/mL (≈ 666 µM)
- MIC [6]: 8 µg/mL (≈ 20.8 µM)
- MIC [7]: 16 µg/mL (≈ 41.6 µM)
- MIC [8]: > 1020 µg/mL
- MIC [9]: > 1020 µg/mL
- MIC [10]: 256 µg/mL (≈ 666 µM)

Compound: CO/N=C(\C(=O)N[C@@H]1C(=O)N2C(C(=O)O)=C(COC(C)=O)CS[C@H]12)c1csc(N)n1 [CEFOTAXIME]
- MIC [1]: 16 µg/mL (≈ 35.1 µM)
- MIC [2]: < 0.12 µg/mL
- MIC [4]: 8 µg/mL (≈ 17.6 µM)
- MIC [6]: 16 µg/mL (≈ 35.1 µM)
- MIC [7]: 8 µg/mL (≈ 17.6 µM)
- MIC [8]: 8 µg/mL (≈ 17.6 µM)
- MIC [9]: 64 µg/mL (≈ 141 µM)

Compound: CO/N=C(\C(=O)N[C@@H]1C(=O)N2C(C(=O)O)=C(COC(N)=O)CS[C@H]12)c1ccco1 [CEFUROXIME]
- MIC [2]: 4 µg/mL (≈ 9.43 µM)
- MIC [3]: 4 µg/mL (≈ 9.43 µM)
- MIC [4]: 32 µg/mL (≈ 75.4 µM)
- MIC [6]: > 128 µg/mL
- MIC [7]: 32 µg/mL (≈ 75.4 µM)
- MIC [8]: 32 µg/mL (≈ 75.4 µM)
- MIC [9]: > 128 µg/mL

Compound: C[C@@H](O)[C@H]1C(=O)N2C(C(=O)O)=C(SCCNC=N)C[C@H]12 [IMIPENEM ANHYDROUS]
- MIC [1]: 32 µg/mL (≈ 107 µM)
- MIC [2]: 0.25 µg/mL (≈ 0.835 µM)
- MIC [3]: 2 µg/mL (≈ 6.68 µM)
- MIC [4]: 32 µg/mL (≈ 107 µM)
- MIC [5]: 1 µg/mL (≈ 3.34 µM)
- MIC [6]: 0.5 µg/mL (≈ 1.67 µM)
- MIC [7]: 0.25 µg/mL (≈ 0.835 µM)
- MIC [8]: 64 µg/mL (≈ 214 µM)
- MIC [9]: 64 µg/mL (≈ 214 µM)
- MIC [10]: 0.25 µg/mL (≈ 0.835 µM)

Compound: CC1(C)S[C@@H]2[C@H](NC(=O)[C@H](N)c3ccc(O)cc3)C(=O)N2[C@H]1C(=O)O [AMOXICILLIN]
- MIC [2]: 8 µg/mL (≈ 21.9 µM)
- MIC [3]: > 256 µg/mL
- MIC [4]: > 256 µg/mL
- MIC [5]: > 256 µg/mL
- MIC [6]: > 256 µg/mL
- MIC [7]: 32 µg/mL (≈ 87.6 µM)
- MIC [8]: > 256 µg/mL
- MIC [9]: > 256 µg/mL
- MIC [10]: > 256 µg/mL

Compound: CC(C)(O/N=C(\C(=O)N[C@@H]1C(=O)N2C(C(=O)[O-])=C(C[n+]3ccccc3)CS[C@H]12)c1csc(N)n1)C(=O)O [CEFTAZIDIME]
- MIC [1]: 8 µg/mL (≈ 14.6 µM)
- MIC [2]: < 0.12 µg/mL
- MIC [3]: < 0.12 µg/mL
- MIC [4]: 4 µg/mL (≈ 7.32 µM)
- MIC [6]: 8 µg/mL (≈ 14.6 µM)
- MIC [7]: 4 µg/mL (≈ 7.32 µM)
- MIC [8]: 4 µg/mL (≈ 7.32 µM)
- MIC [9]: 128 µg/mL (≈ 234 µM)

Compound: C[C@@H](O)[C@H]1C(=O)N2C(C(=O)O)=C(S[C@@H]3CN[C@H](C(=O)N(C)C)C3)[C@H](C)[C@H]12 [MEROPENEM]
- MIC [1]: 32 µg/mL (≈ 83.4 µM)
- MIC [2]: < 0.25 µg/mL
- MIC [4]: 16 µg/mL (≈ 41.7 µM)
- MIC [5]: 0.5 µg/mL (≈ 1.3 µM)
- MIC [6]: 0.5 µg/mL (≈ 1.3 µM)
- MIC [7]: 0.25 µg/mL (≈ 0.652 µM)
- MIC [8]: 16 µg/mL (≈ 41.7 µM)
- MIC [9]: 16 µg/mL (≈ 41.7 µM)

Compound: C[C@H]1[C@H](NC(=O)/C(=N\OC(C)(C)C(=O)O)c2csc(N)n2)C(=O)N1S(=O)(=O)O [AZTREONAM]
- MIC [1]: 128 µg/mL (≈ 294 µM)
- MIC [2]: < 0.12 µg/mL
- MIC [3]: < 0.12 µg/mL
- MIC [4]: 16 µg/mL (≈ 36.7 µM)
- MIC [6]: 64 µg/mL (≈ 147 µM)
- MIC [8]: 16 µg/mL (≈ 36.7 µM)
- MIC [9]: 64 µg/mL (≈ 147 µM)

Compound: Cc1nnc(SCC2=C(C(=O)O)N3C(=O)[C@@H](NC(=O)Cn4cnnn4)[C@H]3SC2)s1 [CEFAZOLIN]
- MIC [2]: 4 µg/mL (≈ 8.8 µM)
- MIC [3]: 8 µg/mL (≈ 17.6 µM)
- MIC [6]: > 128 µg/mL
- MIC [7]: > 128 µg/mL
- MIC [9]: > 128 µg/mL
